From ChEMBL document CHEMBL1123812, “Pyrroloisoquinoline antidepressants. 2. In-depth exploration of structure-activity relationships” (J Med Chem, 1987)

Columns and labels:
Mus musculus [1] = species: Mus musculus; experiment: Antagonism of tetrabenazine (TBZ)-induced depression measured in mice by motor activity; type: functional; conditions: Mus musculus; read-out: ED50
How it was run: (§1)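 Nonfasted male Swiss Webster mice, 18–24 g, ten per dose level and in saline controls. Test compound given ip 30 min before tetrabenazine 32 mg/kg ip; dose expressed as free base. Motor activity and ptosis scored. Control response ≤90% corrected by Abbott's formula.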

[2] = target: Sodium-dependent dopamine transporter (Rattus norvegicus, UniProt P23977); experiment: Inhibition of the uptake of tritiated dopamine (DA) in rat synaptosomes; type: subcellular, Brain
Sequence of Sodium-dependent dopamine transporter (P23977 whole entry): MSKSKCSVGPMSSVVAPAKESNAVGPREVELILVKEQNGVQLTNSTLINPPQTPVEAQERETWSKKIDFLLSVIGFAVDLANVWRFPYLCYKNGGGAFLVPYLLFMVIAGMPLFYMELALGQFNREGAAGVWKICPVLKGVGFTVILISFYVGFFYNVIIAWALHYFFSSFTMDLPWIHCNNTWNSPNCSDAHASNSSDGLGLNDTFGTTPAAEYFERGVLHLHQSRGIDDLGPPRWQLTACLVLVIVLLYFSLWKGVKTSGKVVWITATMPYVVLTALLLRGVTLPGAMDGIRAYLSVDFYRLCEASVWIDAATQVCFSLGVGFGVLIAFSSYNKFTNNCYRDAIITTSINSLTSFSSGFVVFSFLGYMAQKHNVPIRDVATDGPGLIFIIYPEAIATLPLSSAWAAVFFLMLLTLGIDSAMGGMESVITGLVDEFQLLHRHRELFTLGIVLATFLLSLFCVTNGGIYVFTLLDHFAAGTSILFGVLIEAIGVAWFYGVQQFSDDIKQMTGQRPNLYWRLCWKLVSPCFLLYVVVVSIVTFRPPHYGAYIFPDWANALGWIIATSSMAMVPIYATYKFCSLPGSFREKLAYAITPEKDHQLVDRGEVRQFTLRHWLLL

Mus musculus [3] = species: Mus musculus; experiment: Gross behavioral effects ascertained in mice; W indicates weak stimulant or depressant activity of little significance.; type: functional, organism-based
How it was run: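 Male Swiss Webster mice, 18–24 g, three per dose, given ip doses of 1, 3, 10, 30, 100 and 300 mg/kg. Observed for gross behavior and held for 4 days. Scored as weak (W), stimulant (S), depressant (D) or convulsant (C).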

[4] = target: Norepinephrine transporter (Rattus norvegicus, UniProt Q9WTR4); experiment: Inhibition of uptake of tritiated norepinephrine (NE) in rat synaptosomes; type: subcellular, Brain
Sequence of Norepinephrine transporter (Q9WTR4 whole entry): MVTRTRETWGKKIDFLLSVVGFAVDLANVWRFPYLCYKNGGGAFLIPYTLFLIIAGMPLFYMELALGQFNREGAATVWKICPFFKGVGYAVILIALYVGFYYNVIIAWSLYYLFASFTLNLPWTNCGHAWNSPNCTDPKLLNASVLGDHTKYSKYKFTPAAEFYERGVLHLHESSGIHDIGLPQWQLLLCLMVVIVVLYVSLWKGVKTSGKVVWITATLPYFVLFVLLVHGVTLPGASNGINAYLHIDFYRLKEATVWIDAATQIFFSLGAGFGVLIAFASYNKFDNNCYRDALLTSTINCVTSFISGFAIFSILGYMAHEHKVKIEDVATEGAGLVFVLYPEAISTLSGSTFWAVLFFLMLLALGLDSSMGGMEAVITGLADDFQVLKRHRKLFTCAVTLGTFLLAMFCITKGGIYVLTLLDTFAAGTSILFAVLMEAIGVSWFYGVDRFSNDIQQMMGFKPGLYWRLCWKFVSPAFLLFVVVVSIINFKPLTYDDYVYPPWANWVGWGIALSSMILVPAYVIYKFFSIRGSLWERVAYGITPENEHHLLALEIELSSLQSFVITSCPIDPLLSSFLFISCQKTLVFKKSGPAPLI

Mus musculus [5] = species: Mus musculus; experiment: Antagonism of tetrabenazine (TBZ)-induced depression in mice measured for ptosis; type: functional; conditions: Mus musculus; read-out: ED50; how it was run: as §1
[6] = target: D(2) dopamine receptor (Rattus norvegicus) (UniProt P61169); experiment: Binding affinity towards dopamine receptor D2 at 1.0 uM concentration
Sequence of D(2) dopamine receptor (Rattus norvegicus) (P61169 whole entry): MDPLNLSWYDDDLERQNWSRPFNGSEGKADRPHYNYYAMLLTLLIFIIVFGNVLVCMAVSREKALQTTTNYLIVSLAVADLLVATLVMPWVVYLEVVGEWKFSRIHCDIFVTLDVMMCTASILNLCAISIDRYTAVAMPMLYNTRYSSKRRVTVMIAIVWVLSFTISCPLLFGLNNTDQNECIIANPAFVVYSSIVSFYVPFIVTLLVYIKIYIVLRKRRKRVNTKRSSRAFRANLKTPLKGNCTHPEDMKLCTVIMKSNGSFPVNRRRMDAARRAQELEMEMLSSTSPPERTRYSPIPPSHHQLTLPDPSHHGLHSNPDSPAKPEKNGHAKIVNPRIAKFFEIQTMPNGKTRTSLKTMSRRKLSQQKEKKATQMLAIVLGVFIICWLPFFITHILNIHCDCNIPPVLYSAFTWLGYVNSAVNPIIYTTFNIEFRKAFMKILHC
How it was run: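 Rat brain crude synaptic membranes in 20 mM NaHEPES pH 7.5. Ligands: α1 cortex […] 0.4 nM, nonspecific with (-)-NE 100 μM, 30 min at 25 °C. […] D2 striatum [3H]spiperone 0.05 nM with (+)-butaclamol 1 μM, 45 min at 37 °C. S1 cortex [3H]5-HT 1 nM plus glutathione and MgCl2, with 5-HT 10 μM, 20 min at 37 °C. […] Samples filtered on GF/B and counted.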

[7] = target: Sodium-dependent serotonin transporter (Rattus norvegicus) (UniProt P31652); experiment: Ability to inhibit the uptake of [3H]- serotonin(5-HT) 0.1 uM concentration at rat brain synaptosomes; type: functional, subcellular
Sequence of Sodium-dependent serotonin transporter (Rattus norvegicus) (P31652 whole entry): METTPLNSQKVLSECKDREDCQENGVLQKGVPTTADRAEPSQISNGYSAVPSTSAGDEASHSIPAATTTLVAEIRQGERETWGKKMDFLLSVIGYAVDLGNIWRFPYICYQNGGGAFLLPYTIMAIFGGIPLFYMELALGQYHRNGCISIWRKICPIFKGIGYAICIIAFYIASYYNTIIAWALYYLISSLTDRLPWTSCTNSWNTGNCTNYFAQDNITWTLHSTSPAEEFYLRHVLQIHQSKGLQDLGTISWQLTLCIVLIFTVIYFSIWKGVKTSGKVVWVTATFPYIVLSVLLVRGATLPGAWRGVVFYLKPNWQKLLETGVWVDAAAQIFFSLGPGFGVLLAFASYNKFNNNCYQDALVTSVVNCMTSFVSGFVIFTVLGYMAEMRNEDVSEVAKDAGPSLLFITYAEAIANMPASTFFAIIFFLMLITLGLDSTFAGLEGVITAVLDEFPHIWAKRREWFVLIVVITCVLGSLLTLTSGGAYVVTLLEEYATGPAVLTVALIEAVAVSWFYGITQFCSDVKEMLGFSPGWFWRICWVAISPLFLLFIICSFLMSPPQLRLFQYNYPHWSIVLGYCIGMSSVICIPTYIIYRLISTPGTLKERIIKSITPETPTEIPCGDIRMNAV
How it was run: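 Male Wistar rat brain synaptosomes (P2 fraction): hypothalamus for NE, striatum for DA, cerebral cortex for 5-HT. Buffer is Tris- or HEPES-buffered salt medium with glucose, ascorbate and nialamide, pH 7.4 at 37 °C. Preincubated 10 min at 37 °C with compound. Uptake started with [3H]NE 100–300 nM, [3H]DA 50–300 nM or [3H]5-HT 100–200 nM, incubated 3 min (DA) or 6–10 min (NE, 5-HT). Blanks held on ice. Filtered, counted by scintillation.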

Row | SMILES | ED50 (Mus musculus [1]) [mg/kg] | Ki [2] [nM] | behavior (Mus musculus [3]) | Ki [4] [nM] | ED50 (Mus musculus [5]) [mg/kg] | inhibition [6] [%] | inhibition [7] [%]
1 | CCCCc1ccc([C@@H]2CN3CCC[C@@H]3c3ccccc32)cc1 | > 60 | 230 | Weak | 29.9 | 9.1 |  | 
2 | Br.Oc1ccc([C@@H]2CN3CCC[C@H]3c3ccccc32)cc1O | > 30 | 32.6 | Partial stimulant | 22.3 | 1.8 | 6 | 
3 | CCN1Cc2ccccc2C(c2ccccc2)C1 (stereo not drawn) | ~10 | 36.4 | Weak | 5.6 | ~10 |  | 
4 | Br.O=[N+]([O-])c1ccc([C@@H]2CN3CCC[C@@H]3c3ccccc32)cc1 | 0.17 | 94.2 | Weak | 3.4 | 0.08 |  | 
5 | Br.COc1ccc([C@@H]2CN3CCC[C@@H]3c3ccccc32)cc1 | 0.27 | 5.2 | Weak | 0.79 | 0.03 |  | 
6 | NC(=O)c1ccc([C@@H]2CN3CCC[C@@H]3c3ccccc32)cc1 |  | 84.5 |  | 90.2 |  |  | 
7 | N#Cc1ccc([C@@H]2CN3CCC[C@@H]3c3ccccc32)cc1 | ~2 |  |  |  | ~2 |  | 
8 | c1ccc([C@H]2CN3CC[C@H]3c3ccccc32)cc1 | ~2 | 81.6 |  | 6.3 | 1.25 |  | 
9 | FC(F)(F)c1ccc2c(c1)[C@H]1CCCN1C[C@H]2c1ccccc1 |  | 11.2 |  | 3.1 |  |  | 
10 | COc1ccc(NC(=O)Nc2ccc([C@@H]3CN4CCC[C@H]4c4ccccc43)cc2)cc1 |  | 8.8 |  | 15 |  |  | 
11 | Br.c1ccc2c(c1)[C@@H](C1CCCCC1)CN1CCC[C@@H]21 | 6.4 | 604 | Weak | 81 | 1.9 |  | 
12 | Clc1ccc([C@@H]2CN3CCC[C@H]3c3ccccc32)cc1 | 8.1 |  | Weak |  | 5.4 |  | 
13 | CSc1ccccc1[C@@H]1CN2CCC[C@@H]2c2ccccc21 | ~0.6 |  |  |  | ~0.6 |  | 
14 | CN1Cc2c(N)cccc2C(c2ccccc2)C1 (stereo not drawn) [NOMIFENSINE] | 0.18 |  | Partial stimulant |  | 0.11 |  | 
15 | FC(F)(F)c1cccc([C@@H]2CN3CCC[C@@H]3c3ccccc32)c1 (stereo in doubt; (+)-37b) |  | 25.7 |  | 1.5 |  |  | 
16 | Fc1cccc(Cl)c1[C@@H]1CN2CCC[C@@H]2c2ccccc21 | > 3 | 279 |  | 11.5 | > 3 |  | 
17 | Br.Cn1ccc2c1[C@@H](c1ccccc1)CN1CCC[C@@H]21 | 2.4 | 9.8 | Weak | 7.5 | ~0.75 |  | 
18 | CSc1ccc([C@@H]2CN3CCC[C@@H]3c3ccccc32)cc1 (stereo in doubt; (-)-48b) |  |  |  |  |  | 5 | 
19 | C[C@@]12CCCN1C[C@H](c1ccc(Cl)cc1)c1ccccc12 | 6.8 | 7.6 | Weak | 3.8 | 1.5 |  | 
20 | Clc1ccc([C@@H]2CN3CCC[C@@H]3c3ccccc32)c(Cl)c1 | ~2 |  |  |  | ~1 |  | 

Row | SMILES | ED50 (Mus musculus [1]) [mg/kg] | Ki [2] [nM] | behavior (Mus musculus [3]) | Ki [4] [nM] | ED50 (Mus musculus [5]) [mg/kg] | inhibition [6] [%] | inhibition [7] [%]
21 | FC(F)(F)c1cccc([C@@H]2CN3CCCC3c3cc(Cl)ccc32)c1 (stereo partly drawn) |  | 168 |  | 32.6 |  |  | 
22 | O=C(Nc1ccccc1)Nc1ccc([C@@H]2CN3CCC[C@@H]3c3ccccc32)cc1 |  | 24.5 |  | 117 |  |  | 
23 | c1ccc([C@H]2CN3CCCC[C@H]3c3ccccc32)cc1 | > 30 | > 1000 | Weak | 13.7 | > 30 |  | 
24 | Cc1ccccc1[C@@H]1CN2CCC[C@@H]2c2ccccc21 | ~1 | 117 |  | 5.6 | ~1 |  | 
25 | Br.Oc1ccccc1[C@@H]1CN2CCC[C@@H]2c2ccccc21 | > 3 | 360 | Weak | 8.8 | ~2 |  | 
26 | C[C@@]12CCCN1C[C@@H](c1ccc(Cl)cc1)c1ccccc12 |  | ~100 | Weak | ~100 |  |  | 21
27 | COc1ccc2c(c1)[C@H]1CCCN1C[C@H]2c1ccccc1 |  | 2.8 |  | 2.2 |  |  | 
28 | O[C@]1(c2ccccc2)CN2CCC[C@H]2c2ccccc21 | 8.4 | 28.5 | Weak | 8.1 | 1.6 |  | 
29 | Clc1cccc2c1[C@H](c1ccccc1)CN1CCC[C@H]21 |  | 25.3 |  | 11.6 |  |  | 
30 | Br.COc1ccc([C@@H]2CN3CCC[C@H]3c3ccccc32)cc1 | ~50 | 119 | Weak | 27.6 | 3 |  | 
31 | Br.Clc1ccc2c(c1)[C@H]1CCCN1C[C@H]2c1ccccc1 | ~0.3 | 2.5 |  | 0.62 | ~0.5 |  | 
32 | COc1cccc2c1[C@H](c1ccccc1)CN1CCC[C@H]21 | 10 | 12.3 | Weak | 11.5 | 1.2 |  | 
33 | CCn1cc(C(=O)O)c(=O)c2ccc(Cc3ccccc3)nc21 [AMFONELIC ACID] |  | 7.2 |  | 41.1 |  |  | 
34 | Br.c1csc([C@H]2CN3CCC[C@H]3c3ccsc32)c1 | ~24 | 39.8 | Weak | 14.6 | ~30 |  | 
35 | Br.Brc1ccccc1[C@@H]1CN2CCC[C@@H]2c2ccccc21 | ~0.6 | 26.5 |  | 1.5 | ~1 |  | 
36 | Clc1ccc([C@@H]2CN3CCC[C@H]3c3ccccc32)cc1Cl | ~41 | 30.8 | Weak | 16 | 8 |  | 
37 | Clc1ccc([C@@H]2CN3CCC[C@H]3c3cc(Cl)ccc32)cc1 | > 100 | 65.1 | Weak | 33.8 | ~37 |  | 
38 | Br.CS(=O)(=O)c1ccc([C@@H]2CN3CCC[C@H]3c3ccccc32)cc1 | > 30 |  | Weak |  | 17.7 |  | 
39 | FC(F)(F)c1ccc([C@@H]2CN3CCC[C@@H]3c3ccccc32)cc1 | > 3 | 128 |  | 10.6 | ~2 |  | 
40 | Br.O[C@@]1(c2ccccc2)CN2CCC[C@H]2c2ccccc21 | ~25 | 258 | Weak | 40.8 | 6.2 |  | 
